The values that follow come from PubChem BioAssay AID488891 (Broad Institute, 2010).

Assay [1] can be described thus: caspase activation in A1/BIM-primed MEFs, dose response, A1 inhibitor project, cell-based, alternate A1 construct, Caspase-Glo luminescence, dry powder (AID 488891). Conditions: MEF Flag-A1-IRES-BIM, caspase-Glo luminescence, 3 h; at 150 µM (top of the series). The essentials: (§1)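 Test system – mouse embryonic fibroblasts primed with Flag-A1-IRES-BIM construct · Doses – compound dose-response series, pin-transferred on day 2 · Times – 3 h compounds at 37 °C, 1 h detection reagent at RT · Technique – luminescence with CaspaseGlo reagent · Read-out basis – caspase activation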

Assay [2] deals with MEF Flag-A1-IRES-BIM, caspase-Glo luminescence, 3 h. The description is as above. Put shortly:
as §1

Activity calls are given as the source filed them.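 How the source made its calls: active means compounds raising caspase signal with a fitted AC50 no higher than the top valid dose tested; inconclusive means flat fit at partial mid-level activity, or unreliable fit; inactive means the rest.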

On to `C=C1[C@@H](C)[C@H]2[C@H](Cc3ccccc3)NC(=O)[C@]23[C@H](OC(C)=O)/C=C/[C@](C)(O)C(=O)[C@@H](C)C/C=C/[C@H]3[C@@H]1O`, for which the caspase activation in assay [1] is 1.11% (inactive). Consider `CC(=O)N[C@H]1[C@H](O[C@H]2CC[C@@]3(C)C(CC[C@]4(C)C3CC=C3[C@@H]5CC(C)(C)CC[C@]5(C(=O)OC5OCC(O)C(O)C5O)C(O)C[C@]34C)C2(C)C)O[C@H](COC2OCC(O)C(OC3OCC(O)C(O)C3O)C2O)[C@@H](O[C@@H]2O[C@@H](C)[C@H](O)[C@@H](O)[C@H]2O[C@@H]2O[C@@H](C)[C@H](O)[C@@H](O)[C@H]2O)[C@@H]1O` (stereo not given in full), for which the AC50 in assay [2] was 7.88 µM. In the case of `Cc1cccc(NC(=O)/C(C#N)=C/c2cn(CC(=O)NCc3ccco3)c3ccccc23)c1`, in assay [2], the AC50 was 3.76 µM. For `CC(C)(C)n1nc(-c2ccc(Cl)cc2)c2c(N)ncnc21`, in assay [2], the AC50 is > 150 µM (inactive). Regarding `C=C1[C@@H](C)[C@H]2[C@H](Cc3ccccc3)NC(=O)[C@]23OC(=O)/C=C\[C@H](O)CCC[C@@H](C)C/C=C/[C@H]3[C@@H]1O`, in assay [2], the AC50 is 6.46 µM. On to `Cc1ccc(CS(=O)(=O)c2ncc(Cl)c(C(=O)Nc3nnc(C(C)C)s3)n2)cc1`, for which the concentration at half-maximal activity (AC50) in assay [2] was 5.49 µM. `O=C(Oc1cccc(/C=N/Nc2nc(Nc3ccccc3)nc(N3CCOCC3)n2)c1)c1ccco1`: in assay [2], the half-maximal activity concentration (AC50) was 8.01 µM. On the same count and under the same terms, with `C/C1=C/C(=O)O[C@@H]2C[C@@H](CC[C@H](C)/C=C\CC1)O[C@@](O)(C1CSC(=O)N1)C2` (stereo not given in full) the figure was 0.607 µM; with `COc1ccc(N(C(=O)CCl)C(C(=O)NCCc2ccccc2)c2cccs2)cc1Cl` (stereo not given), 9.36 µM; with `Cc1c(C=O)c(C=O)c(C)n1Cc1ccccc1`, 12.9 µM. Still for that read-out and setting: with `O=C(CCl)N=c1sccn1Cc1ccccc1Cl` the figure was 1.28 µM; with `CCc1cc2c(=O)c(-c3cnn(-c4ccccc4)c3)c(C)oc2cc1OCC(=O)Nc1cccc(C)c1`, 5.29 µM. Consider `Cc1ccc(Sc2c([N+](=O)[O-])c(=O)n(C)c3ccccc23)cc1`, for which, in assay [2], the half-maximal activity concentration (AC50) is 13.4 µM. The same measure, in the same setting: under `Cc1cccc(CS(=O)(=O)c2ncc(Cl)c(C(=O)Nc3nnc(C(C)C)s3)n2)c1` stands 12 µM; under `Cn1c(=NC(=O)CCl)sc2ccccc21`, 3.46 µM. The same measure, in the same setting: with `COc1cc(CN2CCN(c3cc(C)ccc3C)CC2)ccc1O` the figure was 7.24 µM; with `Nc1nc(F)nc2c1ncn2[C@@H]1O[C@H](CO)[C@@H](O)[C@H]1O`, 1.5 µM. Regarding `CCOC(=O)CSC1=N/C(=C/c2ccc(-n3cncn3)cc2)C(=O)N1C(C)=O`, in assay [2], the AC50 was 11.1 µM.

In the case of `CCc1nnc(NC(=O)c2nc(S(=O)(=O)Cc3ccccc3)ncc2Cl)s1`, the AC50 in assay [2] was 11.6 µM. Take `CC(=O)OC(C)(C)/C=C/C(=O)[C@](C)(O)C1[C@H](O)C[C@@]2(C)C3CC=C4C(C[C@H](O)C(=O)C4(C)C)[C@]3(C)C(=O)C[C@]12C` (stereo not given in full): the caspase activation in assay [1] is 3.76% (inactive). Regarding `Cc1cc(C(=O)CCl)c(C)n1CCc1ccc(Cl)cc1`, the AC50 in assay [2] was 9 µM. Consider `COc1cc(/C=C(/C#N)c2nc3ccccc3[nH]2)ccc1OCC(=O)Nc1ccccc1C(C)C`, for which the caspase activation in assay [1] is 0.299% (inactive).

For the compound `CCSc1nnc(NC(=O)c2nc(S(=O)(=O)Cc3ccc(F)cc3)ncc2Cl)s1`, the AC50 in assay [2] is 13.1 µM.

Regarding `Cc1c(CCOC(=O)c2ccc(N3CCOCC3)c([N+](=O)[O-])c2)sc[n+]1CC#N`, the AC50 in assay [2] was 14.2 µM. As for `COc1cccc(C(=O)C(C#N)=C(SC)SC)c1`, the AC50 in assay [2] is 1.64 µM.

Usually AC50 stands for the concentration at which the activity in the assay is half-maximal.
